Measurements published in ChEMBL document CHEMBL5236663, “Structure-activity relationship of dibenzylideneacetone analogs against the neglected disease pathogen, Trypanosoma brucei” (Bioorg Med Chem Lett, 2023).
Activity calls are given as the source filed them. The calls are words filed in the database; no cut-off is given here.

Assays:
[1] = test system: Trypanosoma brucei; experiment: Antitrypanosomal activity against Trypanosoma brucei Lister 427 assessed as parasite growth inhibition measured after 72 hrs by SYBER green staining based multilabel reader analysis; assay type: functional, organism-based; settings: Lister 427, 72 h
Procedure, shortened: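 Bloodstream-form T. b. brucei Lister 427 were screened first at 4 μM, and compounds giving >50% growth inhibition went on to eight-point dose-response. Viability was read by SYBR green after 72 h, giving EC50. At least three assay replicates were run, each in duplicate, reported as mean ± SD.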

[2] = test system: HEK293; experiment: Cytotoxicity against human HEK293 cells assessed as reduction in cell viability at 20 uM measured after 48 hrs by resazurin reagent based multilabel reader analysis; assay type: toxicity; settings: hek293, 48 h
[3] = Selectivity index, ratio of CC50 for cytotoxicity against human HEK293 cells to EC50 for antitrypanosomal activity against Trypanosoma brucei Lister 427; assay type: toxicity, cell-based; settings: read-out: Ratio CC50/EC50
[4] = test system: Trypanosoma brucei; experiment: Antitrypanosomal activity against Trypanosoma brucei Lister 427 assessed as time required to kill the parasite at 0.5 to 2 uM by hemocytometer cell counting analysis; assay type: functional; settings: dose 0.5-2 µM
Procedure, shortened: (§1)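 Time-to-kill on bloodstream-form Lister 427 parasites. Test compound was used at 1, 2 and 4 μM, and pentamidine at 0.5, 1 and 2 μM. Parasites were counted over time by hemocytometer, with counts normalized to a DMSO negative control. Three replicates, mean ± SD.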

[5] = test system: Trypanosoma brucei; experiment: Antitrypanosomal activity against Trypanosoma brucei Lister 427 assessed as parasite growth inhibition at 1 uM measured for 6 to 48 hrs by SYBER green staining based multilabel reader analysis; assay type: functional, organism-based; settings: time 6-48 hrs
Procedure, shortened: (§2)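 Washout test on bloodstream-form Lister 427 trypanosomes to tell trypanocidal from trypanostatic action. Compound at 1, 2 or 4 μM was incubated for 6, 4 or 2 h respectively, and the parasites were then washed three times. Regrowth and division were monitored for a further 48 h.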

[6] = test system: Trypanosoma brucei; experiment: Antitrypanosomal activity against Trypanosoma brucei Lister 427 assessed as parasite growth inhibition at 2 uM measured for 4 to 48 hrs by SYBER green staining based multilabel reader analysis; assay type: functional, organism-based; settings: time 4-48 hrs; procedure, shortened: as §2
[7] = test system: Trypanosoma brucei; experiment: Antitrypanosomal activity against Trypanosoma brucei Lister 427 assessed as parasite growth inhibition at 4 uM measured for 2 to 48 hrs by SYBER green staining based multilabel reader analysis; assay type: functional, organism-based; settings: time 2-48 hrs; procedure, shortened: as §2
[8] = test system: Trypanosoma brucei; experiment: Antitrypanosomal activity against Trypanosoma brucei Lister 427 assessed as time required to kill the parasite at 1 to 4 uM by hemocytometer cell counting analysis; assay type: functional; settings: dose 1-4 µM; procedure, shortened: as §1
[9] = test system: Trypanosoma brucei; experiment: Antitrypanosomal activity against Trypanosoma brucei Lister 427 assessed as time required to kill the parasite at 2 to 4 uM by hemocytometer cell counting analysis; assay type: functional; settings: dose 2-4 µM; procedure, shortened: as §1

EC50 [1] | SMILES | CC50 [2] | further results
0.37 µM | O=C(/C=C/c1ccccc1)/C=C/c1ccc(O)c(O)c1 | 5.54 µM | 
2.15 µM | O=C(/C=C/c1ccccc1)/C=C/c1ccc(Cl)c(Cl)c1 | 11.3 µM | 
> 4 µM | OC(CCc1ccccc1Cl)CCc1ccccc1Cl | > 20 µM | 
> 4 µM | COc1ccc(/C=C/C(=O)/C=C/c2ccc(OC)cc2)cc1 | > 20 µM | 
> 4 µM | COc1cc(CCC(=O)CCc2cc(OC)c(OC)c(OC)c2)cc(OC)c1OC | > 20 µM | 
> 4 µM | Cc1ccc(CCC(=O)CCc2ccc(C)cc2)cc1 | > 20 µM | 
0.31 µM | O=C(/C=C/c1ccccc1Cl)/C=C/c1ccccc1Cl | 4.27 µM | selectivity ratio [3]: > 10
> 4 µM | OC(CCc1cccc(Br)c1)CCc1cccc(Br)c1 | > 20 µM | 
1.78 µM | COc1cc(/C=C/C(=O)CC(=O)/C=C/c2ccc(O)c(OC)c2)ccc1O [CURCUMIN] | 5.56 µM | 
> 4 µM | COc1cc(/C=C2\CCC/C(=C\c3cc(OC)cc(OC)c3)C2=O)cc(OC)c1 | 3.7 µM | 
1.42 µM | O=C(/C=C/c1ccc(F)cc1)/C=C/c1ccc(F)cc1 | 7.64 µM | 
0.2 µM | O=C1/C(=C/c2ccccc2F)CNC/C1=C\c1ccccc1F | 3.58 µM | 
> 4 µM | O=C(/C=C/c1cccc(Br)c1)/C=C/c1cccc(Br)c1 | > 20 µM | 
> 4 µM | Cc1ccc(CCC(O)CCc2ccc(C)cc2)cc1 | > 20 µM | 
> 4 µM | COc1ccc(CCC(=O)CCc2ccc(OC)c(OC)c2)cc1OC | > 20 µM | 
0.29 µM | O=C(/C=C/c1ccccc1)/C=C/c1cccc(O)c1 | 5.79 µM | 
> 4 µM | COc1ccc(CCC(O)CCc2ccc(OC)c(OC)c2)cc1OC | > 20 µM | 
> 4 µM | O=C(/C=C/c1ccc(Cl)c(Cl)c1)CC(=O)/C=C/c1ccc(Cl)c(Cl)c1 | > 20 µM | 
0.36 µM | COc1cc(/C=C/C(=O)/C=C/c2cc(OC)c(OC)c(OC)c2)cc(OC)c1OC | 0.3 µM | 
> 4 µM | O=C(/C=C/c1ccc(C(F)(F)F)cc1)CC(=O)/C=C/c1ccc(C(F)(F)F)cc1 | > 20 µM | 
0.012 µM | N=C(N)c1ccc(OCCCCCOc2ccc(C(=N)N)cc2)cc1 [PENTAMIDINE] | > 4 µM | Time [4]: >30 h

EC50 [1] | SMILES | CC50 [2] | further results
0.24 µM | COc1cc(/C=C/C(=O)/C=C/c2cc(OC)cc(OC)c2)cc(OC)c1 | 1.45 µM | 
1.93 µM | O=C(/C=C/c1ccccc1)/C=C/c1ccc(Cl)cc1 | > 20 µM | 
2.51 µM | O=C(/C=C/c1ccccc1)/C=C/c1ccc(C(F)(F)F)cc1 | > 20 µM | 
> 4 µM | COc1ccc(/C=C/C(=O)CC(=O)/C=C/c2ccc(OC)cc2OC)c(OC)c1 |  | 
3.29 µM | O=C(/C=C/c1cccc(O)c1)CC(=O)/C=C/c1cccc(O)c1 | 6.73 µM | 
> 4 µM | O=C(CCc1ccccc1Cl)CCc1ccccc1Cl | > 20 µM | 
1.25 µM | O=C(/C=C/c1ccccc1)/C=C/c1ccc(O)cc1 | 5.85 µM | 
0.2 µM | O=C(/C=C/c1ccccc1)/C=C/c1cccc([N+](=O)[O-])c1 | 2.88 µM | Activity [5]: Active; Activity [6]: Active; Activity [7]: Active; Time [8]: <24 h; Time [9]: <6 h
0.42 µM | COc1ccc(/C=C/C(=O)/C=C/c2ccc(OC)c(OC)c2)cc1OC | 4.55 µM | selectivity ratio [3]: > 10
0.66 µM | COc1cc(/C=C/C(=O)/C=C/c2ccccc2)ccc1O | 5.63 µM | 
> 4 µM | CN(C)c1ccc(/C=C/C(=O)/C=C/c2ccccc2)cc1 | 9.79 µM | 
3.99 µM | COc1cc(/C=C/C(=O)CC(=O)/C=C/c2cc(OC)c(OC)c(OC)c2)cc(OC)c1OC |  | 
2.33 µM | O=C(/C=C/c1ccccc1)/C=C/c1ccc(Br)cc1 | 7.05 µM | 
> 4 µM | O=C(CCc1cccc(Br)c1)CCc1cccc(Br)c1 | > 20 µM | 
> 4 µM | COc1cc(CCC(O)CCc2cc(OC)c(OC)c(OC)c2)cc(OC)c1OC | > 20 µM | 
> 4 µM | COc1cccc(/C=C/C(=O)CC(=O)/C=C/c2cccc(OC)c2)c1 | > 20 µM | 
3.74 µM | Cc1ccc(/C=C/C(=O)/C=C/c2ccccc2)cc1 |  | 
> 4 µM | Cc1ccc(/C=C/C(=O)/C=C/c2ccc(C)cc2)cc1 | > 20 µM | 
> 4 µM | COc1cccc(/C=C/C(=O)/C=C/c2cccc(OC)c2)c1 | > 20 µM | 
0.41 µM | COc1ccc(/C=C/C(=O)/C=C/c2ccc(O)c(O)c2)cc1 | 6.61 µM | 
> 4 µM | COc1ccc(/C=C/C(=O)/C=C/c2ccccc2)cc1 | 5.49 µM | 

SMILES | EC50 [1] | CC50 [2] | further results
O=C(/C=C/c1ccccc1)CC(=O)/C=C/c1ccccc1 | > 4 µM | > 20 µM | 
COc1cc(/C=C/C(=O)/C=C/c2ccc(O)c(OC)c2)ccc1O | 0.84 µM | 9.74 µM | 
COc1ccc(/C=C/C(=O)CC(=O)/C=C/c2ccc(OC)c(OC)c2)cc1OC [TETRAMETHOXYCURCUMIN] | > 4 µM | > 20 µM | 
